ChEMBL document CHEMBL4028867, “Design, Synthesis, and Characterization of N-Oxide-Containing Heterocycles with in Vivo Sterilizing Antitubercular Activity” (J Med Chem, 2017)
In brackets after ≈: the same amount, converted by molar mass. Activity calls are given as the source filed them. No cut-off for these calls is given here.

Key:
MRC5 = experiment: Cytotoxicity against human MRC5 cells assessed as reduction in cell viability after 24 hrs by fluorescence assay; assay type: cell-based; details: MRC5, 24 h
Method in brief: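 MRC-5 human lung fibroblasts; cytotoxicity reported as IC50.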

[1] = n-Octanol/water partition coefficient, log P of the compound by HPLC analysis; assay type: physicochemical
Method in brief: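 Log P from n-octanol/water partition coefficient determined by HPLC method.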

[2] = tested on: Mycobacterium tuberculosis; experiment: Antitubercular activity against replicating stage Mycobacterium tuberculosis H37Rv ATCC 27294 after 7 days by Resazurin microtiter assay; assay type: functional; details: H37Rv ATCC 27294, 168 h
[3] = Selectivity index, ratio of IC50 for human MRC5 cells to IC50 for replicating stage Mycobacterium tuberculosis H37Rv ATCC 27294; assay type: toxicity; details: read-out: Selectivity Index
Escherichia coli = experiment: Antimicrobial activity against Escherichia coli ATCC 25922 at 200 uM incubated for 16 hrs; assay type: functional
Candida albicans = experiment: Antimicrobial activity against Candida albicans ATCC 10231 at 200 uM incubated for 48 hrs; assay type: functional
Staphylococcus aureus = experiment: Antimicrobial activity against Staphylococcus aureus ATCC 29213 at 200 uM incubated for 16 hrs; assay type: functional
[4] = tested on: Mycobacterium tuberculosis; experiment: Antitubercular activity against dormant stage Mycobacterium tuberculosis H37Rv ATCC 27294 incubated for 10 days in anaerobic condition followed by incubation for 28 hrs in ambient gaseous condition measured after day 11 by two fold serial dilution assay; assay type: functional
[5] = tested on: Mycobacterium tuberculosis; experiment: Growth inhibition of Mycobacterium tuberculosis H37Rv exposed to plasma from BALB/c mouse treated with 20 mg/kg, po administered through carboxymethylcellulose vehicle as single oral dose per gavage after 1 hr by Resazurin microtiter assay; assay type: functional; details: read-out: GI
Method in brief: (§1)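 The microemulsion was 10% cholesterol, 10% phosphatidylcholine/sodium oleate/polyoxyl 40 hydrogenated castor oil (3:6:8) and 80% phosphate buffer pH 7.4. Plasma taken at 0.3, 1, 2 or 4 h was tested by REMA for % Mtb growth inhibition, and plasma level was estimated against the in-vitro REMA MIC.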

[6] = tested on: Mycobacterium tuberculosis; experiment: Growth inhibition of Mycobacterium tuberculosis H37Rv exposed to plasma from BALB/c mouse treated with 20 mg/kg, po administered through microemulsion vehicle as single oral dose per gavage after 4 hrs by Resazurin microtiter assay; assay type: functional; details: read-out: GI; method in brief: as §1
[7] = tested on: Mycobacterium tuberculosis; experiment: Growth inhibition of Mycobacterium tuberculosis H37Rv exposed to plasma from BALB/c mouse treated with 20 mg/kg, po administered through microemulsion vehicle as single oral dose per gavage after 1 hr by Resazurin microtiter assay; assay type: functional; details: read-out: GI; method in brief: as §1
[8] = tested on: Mycobacterium tuberculosis; experiment: Growth inhibition of Mycobacterium tuberculosis H37Rv exposed to plasma from BALB/c mouse treated with 20 mg/kg, po administered through microemulsion vehicle as single oral dose per gavage after 0.3 hrs by Resazurin microtiter assay; assay type: functional; details: read-out: GI; method in brief: as §1
[9] = tested on: Mycobacterium tuberculosis; experiment: Growth inhibition of Mycobacterium tuberculosis H37Rv exposed to plasma from BALB/c mouse treated with 20 mg/kg, po administered through microemulsion vehicle as single oral dose per gavage after 2 hrs by Resazurin microtiter assay; assay type: functional; details: read-out: GI; method in brief: as §1
[10] = tested on: Mycobacterium tuberculosis; experiment: Antitubercular activity against Mycobacterium tuberculosis H37Rv ATCC 27294 under normal pH 6.8 condition; assay type: functional
[11] = tested on: Mycobacterium tuberculosis; experiment: Growth inhibition of Mycobacterium tuberculosis H37Rv exposed to plasma from BALB/c mouse treated with 20 mg/kg, po administered through carboxymethylcellulose vehicle as single oral dose per gavage after 4 hrs by Resazurin microtiter assay; assay type: functional; details: read-out: GI; method in brief: as §1
[12] = tested on: Mycobacterium tuberculosis; experiment: Growth inhibition of Mycobacterium tuberculosis H37Rv exposed to plasma from BALB/c mouse treated with 20 mg/kg, po administered through carboxymethylcellulose vehicle as single oral dose per gavage after 0.3 hrs by Resazurin microtiter assay; assay type: functional; details: read-out: GI; method in brief: as §1
[13] = tested on: Mycobacterium tuberculosis; experiment: Growth inhibition of Mycobacterium tuberculosis H37Rv exposed to plasma from BALB/c mouse treated with 20 mg/kg, po administered through carboxymethylcellulose vehicle as single oral dose per gavage after 2 hrs by Resazurin microtiter assay; assay type: functional; details: read-out: GI; method in brief: as §1
[14] = tested on: Mycobacterium tuberculosis; experiment: Antitubercular activity against Mycobacterium tuberculosis H37Rv ATCC 27294 under acidic pH 6 condition; assay type: functional

Nc1cccc(C(=O)N/N=C/c2ccc3no[n+]([O-])c3c2)c1
IC50 (MRC5): 82.1 µM | logP [1]: 1.4 | MIC90 [2]: 17.8 µM (≈ 5.29 µg/mL) | selectivity ratio [3]: 4.6

O=C(N/N=C/c1ccc2no[n+]([O-])c2c1)c1ccc([N+](=O)[O-])cc1
Activity (Escherichia coli): inactive | Activity (Candida albicans): inactive | logP [1]: 0.9 | MIC90 [2]: 5.29 µM (≈ 1.73 µg/mL) | Activity (Staphylococcus aureus): inactive

NNC(=O)c1ccncc1 [ISONIAZID]
MIC90 [2]: 0.1 µM (≈ 0.0137 µg/mL) | MIC90 [4]: 1.11 µM (≈ 0.152 µg/mL)

Nc1ccccc1C(=O)N/N=C/c1ccc2no[n+]([O-])c2c1
IC50 (MRC5): 122 µM | logP [1]: 2 | MIC90 [2]: 12.3 µM (≈ 3.66 µg/mL) | selectivity ratio [3]: 9.9

CC(C)(C)c1ccc(C(=O)N/N=C/c2ccc3no[n+]([O-])c3c2)cc1
IC50 (MRC5): 25.2 µM | logP [1]: 3.8 | MIC90 [2]: 3.9 µM (≈ 1.32 µg/mL) | selectivity ratio [3]: 6.3

N#Cc1c(-c2ccccc2)[n+]([O-])c2ccc(C3OCCO3)cc2[n+]1[O-]
IC50 (MRC5): 31.9 µM | logP [1]: 0.7 | MIC90 [2]: 30.8 µM (≈ 10.3 µg/mL) | selectivity ratio [3]: 0.9

N#Cc1c(-c2cccs2)[n+]([O-])c2ccc(C3OCCO3)cc2[n+]1[O-]
IC50 (MRC5): 17.3 µM | logP [1]: 1.9 | MIC90 [2]: 12.1 µM (≈ 4.13 µg/mL) | selectivity ratio [3]: 1.4

O=C(N/N=C/c1ccc2no[n+]([O-])c2c1)c1cccc(O)c1
logP [1]: 1.2 | MIC90 [2]: > 62 µM

N#Cc1c(-c2ccc(F)cc2)[n+]([O-])c2ccc(C3OCCO3)cc2[n+]1[O-]
IC50 (MRC5): 21.8 µM | logP [1]: 1.3 | MIC90 [2]: 24.3 µM (≈ 8.59 µg/mL) | selectivity ratio [3]: 0.9

NC(=O)c1c(COc2ccc(/C=N/NC(=O)c3ccncc3)cc2)no[n+]1[O-]
IC50 (MRC5): 1160 µM | logP [1]: 1.3 | MIC90 [2]: 0.43 µM (≈ 0.164 µg/mL) | selectivity ratio [3]: 2700 | MIC90 [4]: 2.04 µM (≈ 0.78 µg/mL)

O=C(N/N=C/c1ccc2no[n+]([O-])c2c1)c1ccccc1
IC50 (MRC5): 130 µM | logP [1]: 2.2 | MIC90 [2]: 8.3 µM (≈ 2.34 µg/mL) | selectivity ratio [3]: 15.6

O=C(N/N=C/c1ccc2no[n+]([O-])c2c1)c1ccc(O)cc1
Activity (Escherichia coli): inactive | Activity (Candida albicans): inactive | logP [1]: 1.2 | MIC90 [2]: > 62 µM | Activity (Staphylococcus aureus): inactive

COc1ccc(-c2c(C#N)[n+]([O-])c3cc(C4OCCO4)ccc3[n+]2[O-])cc1
IC50 (MRC5): 15 µM | logP [1]: 1.4 | MIC90 [2]: 12 µM (≈ 4.38 µg/mL) | selectivity ratio [3]: 1.2

N#Cc1c(-c2ccccc2)[n+]([O-])c2ccc(/C=N/NC(=O)c3ccncc3)cc2[n+]1[O-]
IC50 (MRC5): 21 µM | logP [1]: 1 | MIC90 [2]: 39.7 µM (≈ 16.3 µg/mL) | selectivity ratio [3]: 0.5

O=C(N/N=C/c1ccc2no[n+]([O-])c2c1)c1ccccc1O
logP [1]: 1.3 | MIC90 [2]: > 62 µM

Cc1ccc(-c2c(C#N)[n+]([O-])c3cc(C4OCCO4)ccc3[n+]2[O-])cc1
IC50 (MRC5): 17.2 µM | logP [1]: 1.6 | MIC90 [2]: 16.5 µM (≈ 5.76 µg/mL) | selectivity ratio [3]: 1.1

Nc1ccc(C(=O)N/N=C/c2ccc3no[n+]([O-])c3c2)cc1
Activity (Escherichia coli): inactive | Activity (Candida albicans): inactive | IC50 (MRC5): 841 µM | logP [1]: 1.2 | MIC90 [2]: 10.7 µM (≈ 3.17 µg/mL) | Activity (Staphylococcus aureus): inactive | selectivity ratio [3]: 78.9 | MIC90 [4]: > 10 µM

N#Cc1c(-c2ccc(Cl)cc2)[n+]([O-])c2ccc(C3OCCO3)cc2[n+]1[O-]
IC50 (MRC5): 12.6 µM | logP [1]: 1.8 | MIC90 [2]: 16.2 µM (≈ 5.99 µg/mL) | selectivity ratio [3]: 0.8

N#Cc1c(-c2ccc(OC(F)(F)F)cc2)[n+]([O-])c2ccc(C3OCCO3)cc2[n+]1[O-]
IC50 (MRC5): 66.8 µM | logP [1]: 2.2 | MIC90 [2]: 15.4 µM (≈ 6.46 µg/mL) | selectivity ratio [3]: 4.3

CO[C@H]1/C=C/O[C@@]2(C)Oc3c(C)c(O)c4c(O)c(c(/C=N/N5CCN(C)CC5)c(O)c4c3C2=O)NC(=O)/C(C)=C\C=C\[C@H](C)[C@H](O)[C@@H](C)[C@@H](O)[C@@H](C)[C@H](OC(C)=O)[C@@H]1C [RIFAMPIN]
inhibition in vivo at 20 mg/kg [5]: 84% | inhibition in vivo at 20 mg/kg [6]: 91% | inhibition in vivo at 20 mg/kg [7]: 63% | inhibition in vivo at 20 mg/kg [8]: 66.3% | inhibition in vivo at 20 mg/kg [9]: 76.3% | MIC90 [10]: 0.05 µM (≈ 0.0411 µg/mL) | inhibition in vivo at 20 mg/kg [11]: 68% | inhibition in vivo at 20 mg/kg [12]: 73.7% | inhibition in vivo at 20 mg/kg [13]: 62.3% | MIC90 [14]: 0.02 µM (≈ 0.0165 µg/mL)

NC(=O)c1c(COc2cccc(/C=N/NC(=O)c3ccncc3)c2)no[n+]1[O-]
IC50 (MRC5): 1280 µM | logP [1]: 1.3 | MIC90 [2]: 0.4 µM (≈ 0.153 µg/mL) | selectivity ratio [3]: 3200 | MIC90 [4]: 4.2 µM (≈ 1.61 µg/mL)

N#Cc1c(-c2ccco2)[n+]([O-])c2ccc(C3OCCO3)cc2[n+]1[O-]
IC50 (MRC5): 35.7 µM | logP [1]: 2 | MIC90 [2]: 5.2 µM (≈ 1.69 µg/mL) | selectivity ratio [3]: 6.8

NC(=O)c1c(COc2ccccc2/C=N/NC(=O)c2ccncc2)no[n+]1[O-]
IC50 (MRC5): 854 µM | logP [1]: 1.3 | MIC90 [2]: 0.42 µM (≈ 0.161 µg/mL) | selectivity ratio [3]: 2030 | MIC90 [4]: 7.72 µM (≈ 2.95 µg/mL)
